Here are results for 16 compounds from ChEMBL document CHEMBL4052824, “Interfering with HuR-RNA Interaction: Design, Synthesis and Biological Characterization of Tanshinone Mimics as Novel, Effective HuR Inhibitors” (J Med Chem, 2018).

The target in assay [1] is T1, ELAV-like protein 1 (Homo sapiens, UniProt Q15717). The assay can be described thus: Binding affinity to human full length recombinant HuR expressed in Escherichia coli […] assessed as inhibition of interaction with 5'-DY681-labeled AU-rich RNA probe at 5 uM after 30 mins by REMSA. The gist of the method:
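Non-denaturing, non-cross-linked REMSA: full-length recombinant His-tagged HuR (E. coli-expressed) in at least 10-fold excess incubated 30 min with 75 fmol 5′-DY681-labeled AU-rich RNA probe plus DMSO or compound at 5 μM; reduction of shifted probe band scored qualitatively.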

The test system of assay [2] is MCF7. The assay can be described thus: Cytotoxicity against human MCF7 cells assessed as decrease in cell viability after 72 hrs by OZBlue assay. The note with it: MCF7, 72 h.
The test system of assay [3] is MDA-MB-231. Briefly: Cytotoxicity against human MDA-MB-231 cells assessed as decrease in cell viability after 72 hrs by OZBlue assay. The note with it: MDA-MB-231, 72 h.
Assay [4] deals with PANC-1. The assay can be described thus: Cytotoxicity against human PANC1 cells assessed as decrease in cell viability after 72 hrs by OZBlue assay. Conditions: PANC-1, 72 h.
Assay [5] has as its target T1, ELAV-like protein 1. Briefly: Binding affinity to human full length recombinant His-tagged HuR expressed in Escherichia coli […] assessed as inhibition of interaction with single-strand Bi-AU RNA probe by AlphaScreen assay. In general terms: Bead proximity is the source of the signal in Alpha formats.
Assay [6] addresses T1, ELAV-like protein 1. The assay can be described thus: Change in HuR localization from nucleus to cytoplasm in human MCF7 cells at 1 uM after 3 hrs by DAPI staining-based immunofluorescence method. The class given is cell-based. The method in brief: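 MCF7 cells, 8.000/well, treated 3 h alongside DMSO control, then fixed in 3.7% PFA for 15 min at RT. Permeabilised 10 min (200 mM sucrose, 0.2% Triton X-100) and blocked 15 min in 2% BSA. Stained with anti-HuR (1:250), Alexa 594 secondary (1:500) and DAPI (1.5 μg/mL). Imaged at 40×, 13 fields/well. Read-out: nuclear/cytoplasmic HuR ratio, mean of single cells per well.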

Assay [7] is described as follows: Binding affinity to TNF AU-rich elements (unknown origin) at 10 uM by CD spectroscopic method. The gist of the method:
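Circular dichroism of TNF-ARE RNA (10 μM final) with compound (10 μM) in 10 mM sodium phosphate, pH 7.3. Spectra were recorded at 240–350 nm and 100 nm/min. The spectrum of compound alone (10 μM) in the same buffer was subtracted, and Δε was plotted to judge any change in RNA conformation.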

Assay [8] is described as follows: Binding affinity to 5'-DY681-labeled AU-rich RNA probe (unknown origin) at 5 uM after 30 mins by REMSA. The gist of the method:
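Non-denaturing, non-cross-linked gel-shift assay: 75 fmol of 5′-DY681-labeled AU-rich RNA probe incubated 30 min with compound at 5 μM, with DMSO as control. The probe was read by its fluorescent label to detect a shift or loss of the free RNA band.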

Assay [9] deals with MCF7. The assay can be described thus: Downregulation of RPLP0 mRNA expression in human MCF7 cells at 5 uM after 6 hrs by qRT-PCR method. It is filed as functional, cell-based. The method in brief:
(§1)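 MCF7 cells treated with 5 μM compound or DMSO for 6 h. Total RNA extracted, transcript levels measured by qRT-PCR and normalized to RNA18s. Biological triplicate, mean ± SD, t test versus control.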

Assay [10] concerns MCF7. Briefly: Downregulation of HPRT1 mRNA expression in human MCF7 cells at 5 uM after 6 hrs by qRT-PCR method. It is filed as functional, cell-based. The gist of the method:
as §1
A general note: Quantitative PCR measures a nucleic acid by following its amplification.

Assay [11] relates to PANC-1. The assay can be described thus: Antimigratory activity in human PANC1 cells at 5 to 20 uM after 24 to 48 hrs by scratch assay. The class given is functional, cell-based. The gist of the method:
(§2)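 Scratch assay: monolayers in DMEM with 10% FBS wounded with a pipette tip, then treated with DMSO or compound; the same field imaged at 0, 24 and 48 h at 5× magnification and residual open wound area measured. Student t test.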

The subject of assay [12] is MDA-MB-231. The assay can be described thus: Antimigratory activity in human MDA-MB-231 cells at 5 to 20 uM after 24 to 48 hrs by scratch assay. It is filed as functional, cell-based. The gist of the method: as §2

Activity calls are given as the source filed them. No cut-off for these calls is given here. Where only a bound is given, the exact number is not on record here.

T1 sequence (Q15717 whole entry): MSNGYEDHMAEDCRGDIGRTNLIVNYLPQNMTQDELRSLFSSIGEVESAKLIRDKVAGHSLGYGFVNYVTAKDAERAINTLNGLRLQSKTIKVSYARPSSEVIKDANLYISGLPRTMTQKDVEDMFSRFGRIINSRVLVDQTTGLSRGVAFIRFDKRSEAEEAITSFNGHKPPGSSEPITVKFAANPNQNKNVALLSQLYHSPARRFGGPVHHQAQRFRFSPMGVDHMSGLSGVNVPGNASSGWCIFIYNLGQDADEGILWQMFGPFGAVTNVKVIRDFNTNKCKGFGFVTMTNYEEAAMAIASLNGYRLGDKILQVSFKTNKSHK

For `Cc1ccccc1-c1cn(S(=O)(=O)c2ccccc2)c2c1C(=O)C(=O)C=C2`, in [1], the inhibition result was “Active”. For the same compound, the IC50 (usually the concentration needed to halve the response being measured) in [2] came to 58.5 µM; in assay [3] it was 47.2 µM; in assay [4], 25.9 µM.

For `O=C1C(=O)c2c(-c3ccccc3)cn(S(=O)(=O)c3ccccc3)c2C2=C1C1C=CC2CC1` (stereo unspecified), the Ki (commonly a dissociation constant, usually derived from enzyme kinetics or from competition with a known ligand) in [5] was > 0.3 µM.

In the case of `O=C1C=Cc2c(c(-c3ccccc3)cn2S(=O)(=O)c2cccc([N+](=O)[O-])c2)C1=O`, the Ki in assay [5] was > 0.1 µM.

On to `CN(C)c1ccc(-c2cn(S(=O)(=O)c3ccccc3)c3c2C(=O)C(=O)C=C3)cc1`, for which, in assay [5], the inhibition constant (Ki) is > 0.1 µM.

With `CC1=CC(=O)C(=O)c2c(-c3ccccc3)cn(S(=O)(=O)c3ccccc3)c21`, the Ki in [5] was > 0.2 µM.

For the compound `COc1ccc(-c2cn(S(=O)(=O)c3ccccc3)c3c2C(=O)C(=O)C=C3)cc1`, the inhibition constant (Ki) in [5] is > 0.2 µM.

For `O=C1C=Cc2c(c(-c3ccccc3)cn2S(=O)(=O)c2cccc(F)c2)C1=O`, the inhibition constant (Ki) in assay [5] is > 0.1 µM.

With `O=C(O)Cc1ccc(SC2=CC(=O)C(=O)c3c(-c4ccccc4)cn(S(=O)(=O)c4ccccc4)c32)cc1`, the inhibition entry in assay [1] is “Active”.

With `O=C1C=C(c2ccc([N+](=O)[O-])cc2)c2c(c(-c3ccccc3)cn2S(=O)(=O)c2ccccc2)C1=O`, the Ki in assay [5] is > 0.1 µM.

Consider `O=C1C=C(Sc2ccccc2)c2c(c(-c3ccccc3)cn2S(=O)(=O)c2ccccc2)C1=O`, for which, in [1], the inhibition result was “Active”. Moreover, the concentration for half-maximal inhibition (IC50) in assay [2] came out at 28.7 µM; in assay [3], 23.8 µM; in [4], 24.9 µM.

As for `Cc1cccc2c3c(ccc12)C1=C(C(=O)C3=O)[C@@H](C)CO1` [DIHYDROTANSHINONE I], the Ki in assay [5] was 0.05 µM. For the same compound, in assay [6], the outcome was inactive. The IC50 in [2] came to 3.73 µM; in [3], 8.99 µM; in assay [4], 2.91 µM.

For the compound `O=C1C=Cc2c(c(-c3ccccc3)cn2S(=O)(=O)c2ccccc2)C1=O`, the result in assay [7], in [8], in [9] and in [10] was inactive. In addition, the results for the IC50 in [2], in assay [3] and in [4] were 32.7 µM, 24.2 µM and 26.5 µM, respectively. Also, the result in assay [11] and in assay [12] was Active.

As to `O=C1C=Cc2c(c(-c3ccccc3)cn2S(=O)(=O)c2ccc([N+](=O)[O-])cc2)C1=O`, the inhibition entry in [1] was “Active”.

In the case of `COc1cccc(-c2cn(S(=O)(=O)c3ccccc3)c3c2C(=O)C(=O)C=C3)c1`, the Ki in [5] is > 0.2 µM.

With `COc1ccc(SC2=CC(=O)C(=O)c3c(-c4ccccc4)cn(S(=O)(=O)c4ccccc4)c32)cc1`, the 50% inhibitory concentration (IC50) in [2] came out at 23.5 µM; in [3], 14.3 µM; in assay [4], 13.6 µM.

Take `O=C1C=C(c2ccccc2)c2c(c(-c3ccccc3)cn2S(=O)(=O)c2ccccc2)C1=O`: the inhibitory constant (Ki) in assay [5] was > 0.1 µM.
